# Test results as given in ChEMBL document CHEMBL1811843, “Analogue-based design, synthesis and molecular docking analysis of 2,3-diaryl quinazolinones as non-ulcerogenic anti-inflammatory agents” (Bioorg Med Chem, 2011).
# System: Rattus norvegicus
# Assay: Antiinflammatory activity in rat assessed as inhibition of carrageenan-induced paw edema at 50 mg/kg, po measured after 90 min by Plethysmograph
# Type: functional
# Conditions: 1.5 h
# Method in brief: (§1)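 Rats randomly grouped, six per group, housed at 25 °C with a 12 h light/dark cycle and acclimatized one week. Test compounds given orally at 50 mg/kg with CMC-Na as vehicle, and indomethacin 10 mg/kg as standard. Edema induced by 0.1 ml carrageenan solution injected into the hind paw. Paw volume measured by mercury-displacement plethysmograph before and 90, 180, 270 and 360 min after injection. % edema inhibition calculated from test and control paw volumes before and after carrageenan. Results given as mean ± SEM.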
row,SMILES,inhibition in vivo at 50 mg/kg [%]
1,COc1ccc(-c2nc3cc(Cl)ccc3c(=O)n2-c2ccc(SC)cc2)cc1,36
2,COc1ccc(-c2nc3cc(F)ccc3c(=O)n2-c2ccc(S(C)(=O)=O)cc2)cc1,31
3,COc1ccc(-c2nc3ccc(Br)cc3c(=O)n2-c2ccc(S(C)(=O)=O)cc2)cc1,39
4,COc1ccc(-c2nc3ccc(Br)cc3c(=O)n2-c2ccc(SC)cc2)cc1,32
5,CSc1ccc(-n2c(-c3ccccc3)nc3cc(Cl)ccc3c2=O)cc1,31
6,CS(=O)(=O)c1ccc(-n2c(-c3ccccc3)nc3cc(Cl)ccc3c2=O)cc1,32
7,COc1ccc(-c2nc3ccccc3c(=O)n2-c2ccc(S(C)(=O)=O)cc2)cc1,35
8,CSc1ccc(-n2c(-c3ccccc3)nc3ccccc3c2=O)cc1,29
9,CSc1ccc(-n2c(-c3ccccc3)nc3ccc(Br)cc3c2=O)cc1,30

# System: Rattus norvegicus
# Assay: Toxicity in albino Wistar rat assessed as ulcerogenic activity measuring gastric ulcer lesion index at 100 mg/kg, po once daily for four consecutive days
# Type: organism-based, Stomach
# Parameters: dose 100 mg/kg, route oral
# Conditions: in vivo
# Method in brief: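 Wistar albino rats (150–200 g, either sex, fasted) were randomized into groups of 10 and dosed orally once daily for four days alongside a vehicle control group. Rats were killed under deep ether anaesthesia and stomachs removed, opened along the greater curvature, and examined under a dissecting microscope for lesions or bleeding. Ulcer lesion index is given in cm.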
row,SMILES,Activity [cm]
1,CS(=O)(=O)c1ccc(-n2c(-c3ccccc3)nc3cc(Cl)ccc3c2=O)cc1,0

# System: Rattus norvegicus
# Assay: Antiinflammatory activity in rat assessed as inhibition of carrageenan-induced paw edema at 50 mg/kg, po measured after 270 min by Plethysmograph
# Type: functional
# Conditions: 4.5 h
# Method in brief: as §1
row,SMILES,inhibition in vivo at 50 mg/kg [%]
1,COc1ccc(-c2nc3cc(Cl)ccc3c(=O)n2-c2ccc(SC)cc2)cc1,43
2,COc1ccc(-c2nc3cc(F)ccc3c(=O)n2-c2ccc(S(C)(=O)=O)cc2)cc1,36
3,COc1ccc(-c2nc3ccc(Br)cc3c(=O)n2-c2ccc(S(C)(=O)=O)cc2)cc1,49
4,COc1ccc(-c2nc3ccc(Br)cc3c(=O)n2-c2ccc(SC)cc2)cc1,39
5,CSc1ccc(-n2c(-c3ccccc3)nc3cc(Cl)ccc3c2=O)cc1,34
6,CS(=O)(=O)c1ccc(-n2c(-c3ccccc3)nc3cc(Cl)ccc3c2=O)cc1,42
7,COc1ccc(-c2nc3ccccc3c(=O)n2-c2ccc(S(C)(=O)=O)cc2)cc1,42
8,CSc1ccc(-n2c(-c3ccccc3)nc3ccccc3c2=O)cc1,34
9,CSc1ccc(-n2c(-c3ccccc3)nc3ccc(Br)cc3c2=O)cc1,35

# Molecular target: T1, Prostaglandin G/H synthase 1 (Ovis aries) (UniProt P05979)
# T1 sequence (whole entry): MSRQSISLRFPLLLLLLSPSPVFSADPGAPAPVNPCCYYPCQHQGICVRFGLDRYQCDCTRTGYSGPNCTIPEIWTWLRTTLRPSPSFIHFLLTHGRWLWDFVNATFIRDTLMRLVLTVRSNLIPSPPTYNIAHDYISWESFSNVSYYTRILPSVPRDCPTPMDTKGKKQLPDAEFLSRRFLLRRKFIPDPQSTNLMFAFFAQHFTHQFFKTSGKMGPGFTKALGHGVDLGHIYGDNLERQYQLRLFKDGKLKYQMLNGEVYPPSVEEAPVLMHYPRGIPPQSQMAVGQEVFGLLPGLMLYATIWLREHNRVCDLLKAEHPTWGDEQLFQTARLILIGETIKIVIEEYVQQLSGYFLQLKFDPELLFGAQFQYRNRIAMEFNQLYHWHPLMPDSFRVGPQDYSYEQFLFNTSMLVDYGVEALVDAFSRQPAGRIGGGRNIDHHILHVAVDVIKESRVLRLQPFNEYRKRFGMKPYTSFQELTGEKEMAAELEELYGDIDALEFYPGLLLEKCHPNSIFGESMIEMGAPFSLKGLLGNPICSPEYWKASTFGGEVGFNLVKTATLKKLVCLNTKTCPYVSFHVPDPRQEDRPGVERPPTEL
# Assay: Inhibition of sheep COX-1 at 20 uM by cayman colorimetric assay
# Conditions: not given
# Method in brief: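 Ovine COX-1 activity measured with a commercial ovine COX-1/COX-2 inhibitor screening kit, with calculations done per the kit guidelines. Each value is the mean of two determinations.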
row,SMILES,inhibition [%]
1,COc1ccc(-c2nc3cc(F)ccc3c(=O)n2-c2ccc(S(C)(=O)=O)cc2)cc1,29
2,COc1ccc(-c2nc3ccc(Br)cc3c(=O)n2-c2ccc(S(C)(=O)=O)cc2)cc1,7
3,CS(=O)(=O)c1ccc(-n2c(-c3ccccc3)nc3cc(Cl)ccc3c2=O)cc1,0
4,COc1ccc(-c2nc3ccccc3c(=O)n2-c2ccc(S(C)(=O)=O)cc2)cc1,24
5,CSc1ccc(-n2c(-c3ccccc3)nc3ccccc3c2=O)cc1,12

# System: Rattus norvegicus
# Assay: Antiinflammatory activity in rat assessed as inhibition of carrageenan-induced paw edema at 50 mg/kg, po measured after 360 min by Plethysmograph
# Type: functional
# Conditions: 6 h
# Method in brief: as §1
row,SMILES,inhibition in vivo at 50 mg/kg [%]
1,COc1ccc(-c2nc3cc(Cl)ccc3c(=O)n2-c2ccc(SC)cc2)cc1,47
2,COc1ccc(-c2nc3cc(F)ccc3c(=O)n2-c2ccc(S(C)(=O)=O)cc2)cc1,39
3,COc1ccc(-c2nc3ccc(Br)cc3c(=O)n2-c2ccc(S(C)(=O)=O)cc2)cc1,54
4,COc1ccc(-c2nc3ccc(Br)cc3c(=O)n2-c2ccc(SC)cc2)cc1,42
5,CSc1ccc(-n2c(-c3ccccc3)nc3cc(Cl)ccc3c2=O)cc1,39
6,CS(=O)(=O)c1ccc(-n2c(-c3ccccc3)nc3cc(Cl)ccc3c2=O)cc1,45
7,COc1ccc(-c2nc3ccccc3c(=O)n2-c2ccc(S(C)(=O)=O)cc2)cc1,46
8,CSc1ccc(-n2c(-c3ccccc3)nc3ccccc3c2=O)cc1,38
9,CSc1ccc(-n2c(-c3ccccc3)nc3ccc(Br)cc3c2=O)cc1,39

# Organism: Ovis aries
# Assay: Selectivity ratio of inhibition for sheep COX-1 to inhibition for sheep COX-2 at 20 uM
# Conditions: not given
row,SMILES,Selectivity ratio
1,COc1ccc(-c2nc3cc(F)ccc3c(=O)n2-c2ccc(S(C)(=O)=O)cc2)cc1,0.453
2,COc1ccc(-c2nc3ccc(Br)cc3c(=O)n2-c2ccc(S(C)(=O)=O)cc2)cc1,0.106
3,COc1ccc(-c2nc3ccccc3c(=O)n2-c2ccc(S(C)(=O)=O)cc2)cc1,0.471
4,CSc1ccc(-n2c(-c3ccccc3)nc3ccccc3c2=O)cc1,0.3

# System: Rattus norvegicus
# Assay: Antiinflammatory activity in rat assessed as inhibition of carrageenan-induced paw edema at 50 mg/kg, po measured after 180 min by Plethysmograph
# Type: functional
# Conditions: 3 h
# Method in brief: as §1
row,SMILES,inhibition in vivo at 50 mg/kg [%]
1,COc1ccc(-c2nc3cc(Cl)ccc3c(=O)n2-c2ccc(SC)cc2)cc1,38
2,COc1ccc(-c2nc3cc(F)ccc3c(=O)n2-c2ccc(S(C)(=O)=O)cc2)cc1,34
3,COc1ccc(-c2nc3ccc(Br)cc3c(=O)n2-c2ccc(S(C)(=O)=O)cc2)cc1,41
4,COc1ccc(-c2nc3ccc(Br)cc3c(=O)n2-c2ccc(SC)cc2)cc1,35
5,CSc1ccc(-n2c(-c3ccccc3)nc3cc(Cl)ccc3c2=O)cc1,32
6,CS(=O)(=O)c1ccc(-n2c(-c3ccccc3)nc3cc(Cl)ccc3c2=O)cc1,37
7,COc1ccc(-c2nc3ccccc3c(=O)n2-c2ccc(S(C)(=O)=O)cc2)cc1,38
8,CSc1ccc(-n2c(-c3ccccc3)nc3ccccc3c2=O)cc1,32
9,CSc1ccc(-n2c(-c3ccccc3)nc3ccc(Br)cc3c2=O)cc1,33
